ChEMBL document CHEMBL3351507, “11H-Pyrido[3',2':4,5]pyrrolo[3,2-c]cinnoline and pyrido[3',2':4,5]pyrrolo[1,2-c][1,2,3]benzotriazine: two new ring systems with antitumor activity” (2014)
Activity calls are given as the source filed them. The calls are words filed in the database; no cut-off is given here.

Key:
[1] = test system: T47D; test: Cytotoxicity against human T47D cells assessed as growth inhibition after 72 hrs by MTT assay; type: functional
Method in brief: (§1)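 NCI 60-cell-line panel screen. Compounds were tested at 5 concentrations in 10-fold dilution (10^-4 to 10^-8 M) across the full panel. GI50 was taken as the molar concentration giving 50% inhibition of net cell growth.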

[2] = test system: NCI-H23; test: Cytotoxicity against human NCI-H23 cells assessed as growth inhibition after 72 hrs by MTT assay; type: functional; settings: NCI-H23, 72 h
[3] = test system: ACHN; test: Cytotoxicity against human ACHN cells assessed as growth inhibition after 72 hrs by MTT assay; type: functional
[4] = test system: NCI-H522; test: Cytotoxicity against human NCI-H522 cells assessed as growth inhibition after 72 hrs by MTT assay; type: functional; settings: NCI-H522, 72 h; method in brief: as §1
[5] = test system: K562; test: Cytotoxicity against human K562 cells assessed as growth inhibition after 72 hrs by MTT assay; type: functional; settings: K562, 72 h
[6] = test system: SK-OV-3; test: Cytotoxicity against human SKOV3 cells assessed as growth inhibition after 72 hrs by MTT assay; type: functional; settings: SK-OV-3, 72 h; method in brief: as §1
[7] = Cytotoxicity against human LoVo/DX cells assessed as growth inhibition after 72 hrs by MTT assay; type: functional
Method in brief: (§2)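 Cells were grown in medium with 10% heat-inactivated FBS plus penicillin/streptomycin: RPMI-1640 for Jurkat and CEM, DMEM for A-431, HAM's F12 for LoVo. The doxorubicin-resistant LoVo subclone was kept with 0.1 µg/mL doxorubicin. Cells were seeded at 5x10^3 per well and pre-incubated 24 h at 37 °C.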

[8] = biological target: T1, DNA topoisomerase 1 (Homo sapiens) (UniProt P11387); test: Inhibition of human DNA topoisomerase 1-mediated DNA single strand cleavage at 5 to 100 uM after 30 mins by agarose gel electrophoresis relative to untreated control
T1 sequence (whole entry): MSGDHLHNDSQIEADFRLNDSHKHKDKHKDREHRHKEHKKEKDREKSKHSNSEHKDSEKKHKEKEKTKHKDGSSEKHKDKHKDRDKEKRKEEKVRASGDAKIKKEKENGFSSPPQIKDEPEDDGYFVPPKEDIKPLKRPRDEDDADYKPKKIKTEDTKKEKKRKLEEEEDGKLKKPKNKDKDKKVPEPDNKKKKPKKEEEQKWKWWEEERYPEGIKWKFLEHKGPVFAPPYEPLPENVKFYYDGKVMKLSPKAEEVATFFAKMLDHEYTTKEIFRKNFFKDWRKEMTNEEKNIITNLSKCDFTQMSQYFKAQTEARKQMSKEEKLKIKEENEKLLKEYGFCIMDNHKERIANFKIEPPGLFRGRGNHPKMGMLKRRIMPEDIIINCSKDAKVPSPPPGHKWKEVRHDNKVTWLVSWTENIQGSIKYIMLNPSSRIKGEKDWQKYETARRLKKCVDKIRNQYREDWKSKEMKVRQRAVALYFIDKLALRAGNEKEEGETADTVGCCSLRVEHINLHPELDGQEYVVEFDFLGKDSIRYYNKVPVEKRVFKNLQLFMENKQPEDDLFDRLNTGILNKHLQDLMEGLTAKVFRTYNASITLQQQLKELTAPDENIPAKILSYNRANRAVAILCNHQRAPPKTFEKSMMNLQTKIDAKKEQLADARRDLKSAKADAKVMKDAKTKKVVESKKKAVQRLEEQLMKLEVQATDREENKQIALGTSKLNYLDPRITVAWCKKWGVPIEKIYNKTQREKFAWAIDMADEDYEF
Method in brief: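 Reactions were set up as for relaxation: human topoisomerase I, 0.250 µg pBR322, compound 5-100 µM, 37 °C for 30 min, stopped with SDS/proteinase K. Samples were run on 0.8% agarose containing 0.5 µg/mL ethidium bromide, then destained in water, so that cleaved/nicked DNA could be detected under UV.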

[9] = Cytotoxicity against human UACC62 cells assessed as growth inhibition after 72 hrs by MTT assay; type: functional; settings: UACC-62, 72 h; method in brief: as §1
[10] = test system: IGROV-1; test: Cytotoxicity against human IGROV1 cells assessed as growth inhibition after 72 hrs by MTT assay; type: functional; settings: IGROV-1, 72 h
[11] = test system: HOP-92; test: Cytotoxicity against human HOP92 cells assessed as growth inhibition after 72 hrs by MTT assay; type: functional; settings: HOP-92, 72 h
[12] = test system: LoVo; test: Anticlonogenic activity against human LoVo cells assessed as inhibition of colony formation of cells incubated for 24 hrs followed by compound washout measured after 1 to 2 weeks by crystal violet staining-based assay; type: functional, cell-based
Method in brief: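 LoVo cells were plated at 1000 per well in six-well plates and exposed to compound at different concentrations for 24 h. Medium was then replaced, with fresh medium every 2–3 days, until colonies formed (1–2 weeks). Colony number is given as a percentage of untreated cells (100%), as mean ± SEM of 3 independent experiments.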

[13] = test system: DU-145; test: Cytotoxicity against human DU145 cells assessed as growth inhibition after 72 hrs by MTT assay; type: functional; settings: DU-145, 72 h
[14] = test system: 786-0; test: Cytotoxicity against human 786-0 cells assessed as growth inhibition after 72 hrs by MTT assay; type: functional; settings: 786-0, 72 h
[15] = Cytotoxicity against human UO31 cells assessed as growth inhibition after 72 hrs by MTT assay; type: functional; settings: UO-31, 72 h; method in brief: as §1
[16] = test system: CCRF-CEM; test: Cytotoxicity against human CEM cells assessed as growth inhibition after 72 hrs by MTT assay; type: functional; method in brief: as §2
[17] = test system: Jurkat; test: Cell cycle arrest in human Jurkat cells assessed as accumulation at S phase at 0.5 uM after 24 hrs by propidium iodide staining-based flow cytometry (reference value: 15.5%); type: functional
[18] = Cytotoxicity against human OVCAR5 cells assessed as growth inhibition after 72 hrs by MTT assay; type: functional; settings: OVCAR-5, 72 h; method in brief: as §1
[19] = test system: CCRF-CEM; test: Resistance index, ratio of GI50 for human vinblastin-resistant CEM cells to GI50 for human CEM cells; type: functional
Method in brief: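 CEMVbl-100 (vinblastine-selected CEM) was grown in RPMI-1640 with 0.1 µg/mL vinblastine. LoVoDoxo was grown in HAM's F12 with 0.1 µg/mL doxorubicin; parental CEM and LoVo were grown without drug. Media had 10% FBS. 5x10^3 cells were seeded, preincubated 24 h at 37 °C, then exposed 72 h to compound (DMSO <1%). Read-out was MTT; GI50 came from dose-response curves of ≥3 experiments. RI = GI50 resistant / GI50 parental.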

[20] = test system: A-431; test: Cytotoxicity against human A431 cells assessed as growth inhibition after 72 hrs by MTT assay; type: functional; settings: A-431, 72 h; method in brief: as §2
[21] = test system: LoVo; test: Cytotoxicity against human LoVo cells assessed as growth inhibition after 72 hrs by MTT assay; type: functional; method in brief: as §2
[22] = test system: Jurkat; test: Cell cycle arrest in human Jurkat cells assessed as accumulation at S phase at 0.25 uM after 24 hrs by propidium iodide staining-based flow cytometry (reference value: 15.5%); type: functional
[23] = test system: SW-620; test: Cytotoxicity against human SW620 cells assessed as growth inhibition after 72 hrs by MTT assay; type: functional; settings: SW-620, 72 h; method in brief: as §1
[24] = test system: HT-29; test: Cytotoxicity against human HT-29 cells assessed as growth inhibition after 72 hrs by MTT assay; type: functional; settings: HT-29, 72 h
[25] = Cytotoxicity against human PC3 cells assessed as growth inhibition after 72 hrs by MTT assay; type: functional; settings: PC-3, 72 h; method in brief: as §1

Row | Structure (SMILES) | GI50 [1] | GI50 [2] | GI50 [3] | GI50 [4] | GI50 [5] | GI50 [6] | GI50 [7] | Activity [8] | GI50 [9] | GI50 [10] | GI50 [11] | inhibition [12] | GI50 [13] | GI50 [14] | GI50 [15] | GI50 [16] | Activity [17] | GI50 [18] | GI50 [23] | GI50 [24] | other results
1 | COc1ccc2c(c1)nnc1c3cccnc3[nH]c21 | 490 nM | 5500 nM | 200 nM | 1090 nM | 220 nM | 2690 nM | 1210 nM | Active | 910 nM | 310 nM | 82 nM | Dose-dependent effect | 1880 nM | 510 nM | 120 nM | 650 nM | 28.6% | 5720 nM | 380 nM | 750 nM | Ratio [19]: 1.57; GI50 [20]: 2350 nM; GI50 [21]: 3.64 µM; Activity [22]: 24.1%
2 | COc1cc2nnc3c4cccnc4[nH]c3c2cc1OC | 400 nM | 2340 nM | 330 nM | 2050 nM | 330 nM | 2290 nM |  |  | 2490 nM | 1730 nM | 210 nM |  | 2100 nM | 320 nM | 490 nM |  |  | 2530 nM | 440 nM | 1340 nM | GI50 [25]: 1490 nM
3 | O=Nc1c2cccnc2n2nnc3ccc(Cl)cc3c12 | 260 nM | 1170 nM | 330 nM | 950 nM | 130 nM | 2980 nM |  |  | 2360 nM | 1350 nM | 100 nM |  | 610 nM | 840 nM | 650 nM |  |  | 1380 nM | 190 nM | 910 nM | GI50 [25]: 740 nM
4 | COc1ccc2c(c1)nnn1c3ncccc3c(N=O)c21 | 160 nM | 5170 nM | 94 nM | 1250 nM | 110 nM | 1680 nM | 650 nM | Active | 850 nM | 110 nM | 42 nM | Dose-dependent effect | 1860 nM | 330 nM | 76 nM | 220 nM | 27.2% | 8020 nM | 270 nM | 620 nM | Ratio [19]: 2; GI50 [20]: 930 nM; GI50 [21]: 1.28 µM; Activity [22]: 25.1%
5 | COc1cc2nnn3c4ncccc4c(N=O)c3c2cc1OC | 210 nM | 2220 nM | 250 nM | 4010 nM | 210 nM | 4020 nM | 4330 nM | Active | 2920 nM | 1940 nM | 39 nM | Dose-dependent effect | 1990 nM | 230 nM | 400 nM | 240 nM | 24.7% | 2690 nM | 210 nM | 790 nM | GI50 [25]: 2360 nM; Ratio [19]: 2.13; GI50 [20]: 1410 nM; GI50 [21]: 3.89 µM; Activity [22]: 15.4%
